From ChEMBL document CHEMBL2177098, “Synthesis and evaluation of novel ¹⁸F labeled 2-pyridinylbenzoxazole and 2-pyridinylbenzothiazole derivatives as ligands for positron emission tomography (PET) imaging of β-amyloid plaques” (J Med Chem, 2012)

Experiments:
Heart [1] = test: Drug uptake in ICR mouse heart at 370 kBq/100 ul, iv at 60 mins by gamma-counting analysis; format: ADME, organism-based; conditions: in vivo, 1 h
Procedure, shortened: (§1)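 Male ICR mice (5 weeks, about 20 g) got 18F tracer in saline (370 KBq per 100 μL) via tail vein; n = 5 per time point, killed at 2, 10, 30, 60 min. Organs weighed and γ-counted; percent dose per gram wet tissue from comparison with diluted injectate aliquots.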

[2] = n-Octanol-PBS buffer partition coefficient, log D of the compound at 1.5 MBq after 3 mins at pH 7.4; format: physicochemical
Procedure, shortened: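 The tracer was partitioned between n-octanol and PBS by vortexing for 3 min at room temperature, then centrifuged for 5 min at 3000 rpm. Samples of the octanol (50 μL) and aqueous (500 μL) layers were counted. log D is the log of the octanol/PBS counts-per-gram ratio. The octanol layer was repartitioned until values were consistent. Measured in triplicate and repeated three times.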

Blood [3] = test: Drug uptake in ICR mouse blood at 370 kBq/100 ul, iv at 30 mins by gamma-counting analysis; format: ADME, organism-based; conditions: in vivo, 0.5 h; procedure, shortened: as §1
Heart [4] = test: Drug uptake in ICR mouse heart at 370 kBq/100 ul, iv at 2 mins by gamma-counting analysis; format: ADME, organism-based; conditions: in vivo; procedure, shortened: as §1
Stomach [5] = test: Drug uptake in ICR mouse stomach assessed per organ at 370 kBq/100 ul, iv at 30 mins by gamma-counting analysis; format: ADME, organism-based; conditions: in vivo, 0.5 h
Procedure, shortened: (§2)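 Male ICR mice (5 weeks, about 20 g) got 18F tracer in saline (370 KBq per 100 μL) via tail vein; n = 5 per time point, killed at 2, 10, 30, 60 min. Organs removed and γ-counted against diluted injectate; expressed as % injected dose per organ.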

Spleen [6] = test: Drug uptake in ICR mouse spleen at 370 kBq/100 ul, iv at 60 mins by gamma-counting analysis; format: ADME, organism-based; conditions: in vivo, 1 h; procedure, shortened: as §1
Intestine [7] = test: Drug uptake in ICR mouse intestine assessed per organ at 370 kBq/100 ul, iv at 2 mins by gamma-counting analysis; format: ADME, organism-based; conditions: in vivo; procedure, shortened: as §2
Stomach [8] = test: Drug uptake in ICR mouse stomach assessed per organ at 370 kBq/100 ul, iv at 60 mins by gamma-counting analysis; format: ADME, organism-based; conditions: in vivo, 1 h
Procedure, shortened: (§3)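 Normal male ICR mice (5 weeks, about 20 g) received the ¹⁸F tracer in saline (370 KBq per 100 μL) by tail-vein injection. Groups of n = 5 were killed at 2, 10, 30 and 60 min. Organs were removed, weighed and γ-counted against diluted aliquots of the injectate, giving % dose per gram. Stomach and intestine were expressed per organ. The brain ratio is 2 min/60 min uptake. Values are mean ± SD.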

[9] = Displacement of [125I]-IMPY from amyloid beta (1 to 42) fibrils after 2 hrs by gamma-counting analysis
Procedure, shortened: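 Competition binding with aggregated Aβ1-42 fibrils and [125I]IMPY (60000−100000 cpm/100 μL) in 0.05% BSA (1 mL total); inhibitors 10⁻⁴−10^−8.5 M in ethanol. Incubated 37 °C for 2 h, then GF/B vacuum filtration with PBS (0.02 M, pH 7.4) washes and γ counting. Three repeats; IC50 converted to Ki by Cheng−Prusoff.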

Lung [10] = test: Drug uptake in ICR mouse lung at 370 kBq/100 ul, iv at 2 mins by gamma-counting analysis; format: ADME, organism-based; conditions: in vivo; procedure, shortened: as §1
Kidney [11] = test: Drug uptake in ICR mouse kidney at 370 kBq/100 ul, iv at 2 mins by gamma-counting analysis; format: ADME, organism-based; conditions: in vivo; procedure, shortened: as §1
Brain [12] = test: Drug uptake in ICR mouse brain at 370 kBq/100 ul, iv at 60 mins by gamma-counting analysis; format: ADME, organism-based; conditions: in vivo, 1 h; procedure, shortened: as §1
Liver [13] = test: Drug uptake in ICR mouse liver at 370 kBq/100 ul, iv at 60 mins by gamma-counting analysis; format: ADME, organism-based; conditions: in vivo, 1 h; procedure, shortened: as §1
Liver [14] = test: Drug uptake in ICR mouse liver at 370 kBq/100 ul, iv at 2 mins by gamma-counting analysis; format: ADME, organism-based; conditions: in vivo; procedure, shortened: as §1
Spleen [15] = test: Drug uptake in ICR mouse spleen at 370 kBq/100 ul, iv at 10 mins by gamma-counting analysis; format: ADME, organism-based; conditions: in vivo; procedure, shortened: as §1
Bone [16] = test: Drug uptake in ICR mouse bone at 370 kBq/100 ul, iv at 30 mins by gamma-counting analysis; format: ADME, organism-based, Bone element; conditions: in vivo, 0.5 h; procedure, shortened: as §1
Lung [17] = test: Drug uptake in ICR mouse lung at 370 kBq/100 ul, iv at 60 mins by gamma-counting analysis; format: ADME, organism-based; conditions: in vivo, 1 h; procedure, shortened: as §1
Intestine [18] = test: Drug uptake in ICR mouse intestine assessed per organ at 370 kBq/100 ul, iv at 10 mins by gamma-counting analysis; format: ADME, organism-based; conditions: in vivo; procedure, shortened: as §2
Liver [19] = test: Drug uptake in ICR mouse liver at 370 kBq/100 ul, iv at 30 mins by gamma-counting analysis; format: ADME, organism-based; conditions: in vivo, 0.5 h; procedure, shortened: as §1
Lung [20] = test: Drug uptake in ICR mouse lung at 370 kBq/100 ul, iv at 10 mins by gamma-counting analysis; format: ADME, organism-based; conditions: in vivo; procedure, shortened: as §1
Bone [21] = test: Drug uptake in ICR mouse bone at 370 kBq/100 ul, iv at 60 mins by gamma-counting analysis; format: ADME, organism-based, Bone element; conditions: in vivo, 1 h; procedure, shortened: as §1
Liver [22] = test: Drug uptake in ICR mouse liver at 370 kBq/100 ul, iv at 10 mins by gamma-counting analysis; format: ADME, organism-based; conditions: in vivo; procedure, shortened: as §1
Spleen [23] = test: Drug uptake in ICR mouse spleen at 370 kBq/100 ul, iv at 30 mins by gamma-counting analysis; format: ADME, organism-based; conditions: in vivo, 0.5 h; procedure, shortened: as §1
Blood [24] = test: Drug uptake in ICR mouse blood at 370 kBq/100 ul, iv at 10 mins by gamma-counting analysis; format: ADME, organism-based; conditions: in vivo; procedure, shortened: as §1
Brain [25] = test: Drug uptake in ICR mouse brain at 370 kBq/100 ul, iv at 10 mins by gamma-counting analysis; format: ADME, organism-based; conditions: in vivo; procedure, shortened: as §1
Brain [26] = test: Ratio of drug uptake in brain at 2 mins to drug uptake in brain at 60 mins in ICR mouse at 370 KBq/100 ul, iv; format: ADME, organism-based; conditions: in vivo; procedure, shortened: as §3
Brain [27] = test: Drug uptake in wild type C57BL6 mouse brain at 370 KBq/100 ul after 1 hr by autoradiographic analysis; format: ADME, tissue-based; conditions: in vitro
Procedure, shortened: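 Paraffin brain sections from 12-month-old male control C57BL6 mice were deparaffinized through xylene and graded ethanol, then held in PBS (0.2 M, pH 7.4) for 30 min. They were incubated with the ¹⁸F tracer (370 KBq per 100 μL) for 1 h at room temperature. Sections were washed in 40% EtOH, rinsed with water for 1 min, dried, and exposed to a phosphor plate for 2 h. The same sections were then stained with thioflavin S.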

Blood [28] = test: Drug uptake in ICR mouse blood at 370 kBq/100 ul, iv at 2 mins by gamma-counting analysis; format: ADME, organism-based; conditions: in vivo; procedure, shortened: as §1
Brain [29] = test: Drug uptake in ICR mouse brain at 370 kBq/100 ul, iv at 30 mins by gamma-counting analysis; format: ADME, organism-based; conditions: in vivo, 0.5 h; procedure, shortened: as §1
Kidney [30] = test: Drug uptake in ICR mouse kidney at 370 kBq/100 ul, iv at 30 mins by gamma-counting analysis; format: ADME, organism-based; conditions: in vivo, 0.5 h; procedure, shortened: as §1
Brain [31] = test: Drug uptake in ICR mouse brain at 370 kBq/100 ul, iv at 2 mins by gamma-counting analysis; format: ADME, organism-based; conditions: in vivo; procedure, shortened: as §1
Stomach [32] = test: Drug uptake in ICR mouse stomach assessed per organ at 370 kBq/100 ul, iv at 2 mins by gamma-counting analysis; format: ADME, organism-based; conditions: in vivo; procedure, shortened: as §2
Bone [33] = test: Drug uptake in ICR mouse bone at 370 kBq/100 ul, iv at 10 mins by gamma-counting analysis; format: ADME, organism-based, Bone element; conditions: in vivo; procedure, shortened: as §1
Blood [34] = test: Drug uptake in ICR mouse blood at 370 kBq/100 ul, iv at 60 mins by gamma-counting analysis; format: ADME, organism-based; conditions: in vivo, 1 h; procedure, shortened: as §1
Heart [35] = test: Drug uptake in ICR mouse heart at 370 kBq/100 ul, iv at 30 mins by gamma-counting analysis; format: ADME, organism-based; conditions: in vivo, 0.5 h; procedure, shortened: as §1
Lung [36] = test: Drug uptake in ICR mouse lung at 370 kBq/100 ul, iv at 30 mins by gamma-counting analysis; format: ADME, organism-based; conditions: in vivo, 0.5 h; procedure, shortened: as §1
Spleen [37] = test: Drug uptake in ICR mouse spleen at 370 kBq/100 ul, iv at 2 mins by gamma-counting analysis; format: ADME, organism-based; conditions: in vivo; procedure, shortened: as §1
Intestine [38] = test: Drug uptake in ICR mouse intestine assessed per organ at 370 kBq/100 ul, iv at 60 mins by gamma-counting analysis; format: ADME, organism-based; conditions: in vivo, 1 h; procedure, shortened: as §2
Bone [39] = test: Drug uptake in ICR mouse bone at 370 kBq/100 ul, iv at 2 mins by gamma-counting analysis; format: ADME, organism-based, Bone element; conditions: in vivo; procedure, shortened: as §1
Kidney [40] = test: Drug uptake in ICR mouse kidney at 370 kBq/100 ul, iv at 10 mins by gamma-counting analysis; format: ADME, organism-based; conditions: in vivo; procedure, shortened: as §1
Stomach [41] = test: Drug uptake in ICR mouse stomach assessed per organ at 370 kBq/100 ul, iv at 10 mins by gamma-counting analysis; format: ADME, organism-based; conditions: in vivo; procedure, shortened: as §2
Intestine [42] = test: Drug uptake in ICR mouse intestine assessed per organ at 370 kBq/100 ul, iv at 30 mins by gamma-counting analysis; format: ADME, organism-based; conditions: in vivo, 0.5 h; procedure, shortened: as §2
Kidney [43] = test: Drug uptake in ICR mouse kidney at 370 kBq/100 ul, iv at 60 mins by gamma-counting analysis; format: ADME, organism-based; conditions: in vivo, 1 h; procedure, shortened: as §1
Heart [44] = test: Drug uptake in ICR mouse heart at 370 kBq/100 ul, iv at 10 mins by gamma-counting analysis; format: ADME, organism-based; conditions: in vivo; procedure, shortened: as §1

CN(C)c1ccc(-c2nc3ccc(OCCOCCOCC[18F])cc3s2)cn1
Drug uptake (Heart [1]): 2.02 % ID/g
logD at 0.05 h [2]: 3.08
Drug uptake (Blood [3]): 4.96 % ID/g
Drug uptake (Heart [4]): 4.5 % ID/g
Drug uptake (Stomach [5]): 14.13 %ID
Drug uptake (Spleen [6]): 1.47 % ID/g
Drug uptake (Intestine [7]): 4.68 %ID
Drug uptake (Stomach [8]): 11.34 %ID
Ki [9]: 5.8 nM
Drug uptake (Lung [10]): 6.69 % ID/g
Drug uptake (Kidney [11]): 6.82 % ID/g
Drug uptake (Brain [12]): 1.84 % ID/g
Drug uptake (Liver [13]): 4.75 % ID/g
Drug uptake (Liver [14]): 12.9 % ID/g
Drug uptake (Spleen [15]): 2.97 % ID/g
Drug uptake (Bone [16]): 1.64 % ID/g
Drug uptake (Lung [17]): 2.33 % ID/g
Drug uptake (Intestine [18]): 10.4 %ID
Drug uptake (Liver [19]): 6.79 % ID/g
Drug uptake (Lung [20]): 4.59 % ID/g
Drug uptake (Bone [21]): 1.58 % ID/g
Drug uptake (Liver [22]): 11.6 % ID/g
Drug uptake (Spleen [23]): 2.59 % ID/g
Drug uptake (Blood [24]): 5.44 % ID/g
Drug uptake (Brain [25]): 2.64 % ID/g
Ratio (Brain [26]): 1.77
Drug uptake (Brain [27]): Not Active
Drug uptake (Blood [28]): 9.79 % ID/g
Drug uptake (Brain [29]): 1.98 % ID/g
Drug uptake (Kidney [30]): 3.88 % ID/g
Drug uptake (Brain [31]): 3.26 % ID/g
Drug uptake (Stomach [32]): 2.55 %ID
Drug uptake (Bone [33]): 0.95 % ID/g
Drug uptake (Blood [34]): 3.79 % ID/g
Drug uptake (Heart [35]): 2.62 % ID/g
Drug uptake (Lung [36]): 3.28 % ID/g
Drug uptake (Spleen [37]): 3.14 % ID/g
Drug uptake (Intestine [38]): 26.66 %ID
Drug uptake (Bone [39]): 1.86 % ID/g
Drug uptake (Kidney [40]): 5.45 % ID/g
Drug uptake (Stomach [41]): 8.98 %ID
Drug uptake (Intestine [42]): 19.57 %ID
Drug uptake (Kidney [43]): 3.01 % ID/g
Drug uptake (Heart [44]): 3.3 % ID/g

CN(C)c1ccc(-c2nc3ccc(OCCOCCF)cc3s2)cn1
Ki [9]: 4.6 nM
